Series [1] relates to Mus musculus. Description: Toxicity in mouse L1210 cells allografted mouse at 30 mg/kg, ip qd for 9 days. The format is organism-based. Set-up: dose 30 mg/kg, route intraperitoneal. Conditions: in vivo, 216 h. The method in brief: (§1)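 Groups of five to ten mice were inoculated ip with about 10^6 L1210 cells and dosed once daily for 9 consecutive days beginning 24 h post-implantation. Toxicity was taken as the average body weight change at the end of drug treatment.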

Series [2] relates to Mus musculus. Description: Toxicity in mouse P388 cells allografted mouse at 50 mg/kg, ip qd for 9 days. Set-up: dose 50 mg/kg, route intraperitoneal. The note with it: in vivo, 216 h. The series is classed as organism-based. The method in brief:
(§2)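 NCI protocol. Groups of five to ten mice were inoculated intraperitoneally with about 10^6 tumor cells. Drug was given ip once daily for 9 consecutive days, starting 24 h after tumor implantation, over a range of dose levels. Toxicity was read as the average body weight change at the end of drug treatment.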

Series [3] has as its system L1210. Description: Antitumor activity against mouse L1210 cells allografted mouse assessed as host survival at 40 mg/kg, ip qd for 9 days relative to control. The format is functional. The note with it: route intraperitoneal. The method, boiled down:
(§3)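 NCI protocol: groups of five to ten mice inoculated ip with approximately 10^6 P-388 or L1210 cells. Drug given over a range of dose levels starting 24 h after implantation, once daily for 9 consecutive days. Survival expressed as %T/C = (average survival of treated)/(average survival of control) × 100.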

For series [4], the system named is P388. Description: Antitumor activity against mouse P388 cells allografted mouse assessed as host survival at 20 mg/kg, ip qd for 9 days relative to control. The format is functional. Conditions: route intraperitoneal. The method in brief: as §3
Series [5] relates to Mus musculus. Kind of series: Toxicity in mouse B16 cells allografted mouse at 24 mg/kg, ip qd for 9 days. The format is organism-based. Further details: dose 24 mg/kg, route intraperitoneal. The note with it: in vivo, 216 h. The method, boiled down:
(§4)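 Mice bearing B16 melanoma, dosed ip once daily for 9 days from 24 h after tumor implantation. Toxicity is recorded as the average body weight change at the end of drug treatment.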

Series [6] can be described thus: Binding affinity to synthetic melanin at 5.8 mg/100 mL after 15 mins by UV-spectroscopic analysis. The series is classed as physicochemical. Conditions: 0.25 h. The method, boiled down:
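Synthetic melanin was made from DL-Dopa with tyrosinase in 0.1 M phosphate pH 6.6 at 37 °C for 4 h. Melanin suspension (1.1 mg dry weight) was mixed with phosphate buffer (0.05 M, pH 6.4, 5% Me2SO), water, and 1 mL of drug solution (5.8 mg/100 mL). The mixture was shaken 15 min at room temperature and filtered. Unbound drug in the filtrate was measured by UV against a drug-free blank.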

Series [7] relates to L1210. Description: Antitumor activity against mouse L1210 cells allografted mouse assessed as host survival at 30 mg/kg, ip qd for 9 days relative to control. Conditions: route intraperitoneal. The series is classed as functional. The method, boiled down: as §3
Series [8] relates to P388. Description: Antitumor activity against mouse P388 cells allografted mouse assessed as host survival at 40 mg/kg, ip qd for 9 days relative to control. The format is functional. The note with it: route intraperitoneal. The method in brief:
as §3

Series [9] concerns Mus musculus. Kind of series: Toxicity in mouse P388 cells allografted mouse at 20 mg/kg, ip qd for 9 days. Set-up: dose 20 mg/kg, route intraperitoneal. Conditions: in vivo, 216 h. The format is organism-based. The method in brief: as §2
The test system of series [10] is B16. Description: Antitumor activity against mouse B16 cells allografted mouse assessed as host survival at 66.7 mg/kg, ip qd for 9 days relative to control. The series is classed as functional. Conditions: route intraperitoneal. The method in brief: (§5)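 B16 melanoma-bearing mice given drug ip once daily for 9 days, starting 24 h after tumor implantation. Read-out is average survival in days, expressed as %T/C = (average survival of treated mice)/(average survival of control mice) × 100.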

Series [11] deals with Mus musculus. Description: Toxicity in mouse P388 cells allografted mouse at 40 mg/kg, ip qd for 9 days. The series is classed as organism-based. Conditions: in vivo, 216 h. Further details: dose 40 mg/kg, route intraperitoneal. The method, boiled down:
as §2

Series [12] concerns Mus musculus. Kind of series: Toxicity in mouse L1210 cells allografted mouse at 40 mg/kg, ip qd for 9 days. The format is organism-based. Further details: dose 40 mg/kg, route intraperitoneal. The note with it: in vivo, 216 h. The method, boiled down:
as §1

Series [13] has as its system Mus musculus. Kind of series: Toxicity in mouse B16 cells allografted mouse at 66.7 mg/kg, ip qd for 9 days. The series is classed as organism-based. Set-up: dose 66.7 mg/kg, route intraperitoneal. Conditions: in vivo, 216 h. The method in brief:
as §4

The subject of series [14] is P388. Kind of series: Antitumor activity against mouse P388 cells allografted mouse assessed as host survival at 30 mg/kg, ip qd for 9 days relative to control. The format is functional. Conditions: route intraperitoneal. The method in brief:
as §3

Series [15] has as its system Mus musculus. Description: Toxicity in mouse P388 cells allografted mouse at 30 mg/kg, ip qd for 9 days. The format is organism-based. Further details: dose 30 mg/kg, route intraperitoneal. Conditions: in vivo, 216 h. The method, boiled down: as §2
The subject of series [16] is P388. Description: Antitumor activity against mouse P388 cells allografted mouse assessed as host survival at 50 mg/kg, ip qd for 9 days relative to control. The format is functional. The note with it: route intraperitoneal. The method, boiled down: as §3
The subject of series [17] is B16. Kind of series: Antitumor activity against mouse B16 cells allografted mouse assessed as host survival at 24 mg/kg, ip qd for 9 days relative to control. The format is functional. The note with it: route intraperitoneal. The method, boiled down: as §5
Series [18] relates to B16. Kind of series: Antitumor activity against mouse B16 cells allografted mouse assessed as host survival at 40 mg/kg, ip qd for 9 days relative to control. The series is classed as functional. Conditions: route intraperitoneal. The method in brief:
as §5

In series [19] the test system is Mus musculus. Description: Toxicity in mouse B16 cells allografted mouse at 40 mg/kg, ip qd for 9 days. The series is classed as organism-based. Set-up: dose 40 mg/kg, route intraperitoneal. Conditions: in vivo, 216 h. The method, boiled down: as §4
The test system of series [20] is P388. Kind of series: Antitumor activity against mouse P388 cells allografted mouse assessed as host survival at 60 mg/kg, ip qd for 9 days relative to control. The format is functional. Conditions: route intraperitoneal. The method in brief:
as §3

In series [21] the test system is L1210. Kind of series: Antitumor activity against mouse L1210 cells allografted mouse assessed as host survival at 60 mg/kg, ip qd for 9 days relative to control. Conditions: route intraperitoneal. The series is classed as functional. The method, boiled down:
as §3

The test system of series [22] is L1210. Description: Antitumor activity against mouse L1210 cells allografted mouse assessed as host survival at 50 mg/kg, ip qd for 9 days relative to control. The series is classed as functional. The note with it: route intraperitoneal. The method, boiled down:
as §3

The subject of series [23] is Mus musculus. Description: Toxicity in mouse L1210 cells allografted mouse at 50 mg/kg, ip qd for 9 days. The series is classed as organism-based. Set-up: dose 50 mg/kg, route intraperitoneal. The note with it: in vivo, 216 h. The method, boiled down:
as §1

Series [24] has as its system Mus musculus. Description: Toxicity in mouse P388 cells allografted mouse at 60 mg/kg, ip qd for 9 days. The format is organism-based. Further details: dose 60 mg/kg, route intraperitoneal. The note with it: in vivo, 216 h. The method in brief: as §2
The test system of series [25] is Mus musculus. Description: Toxicity in mouse L1210 cells allografted mouse at 60 mg/kg, ip qd for 9 days. The format is organism-based. Set-up: dose 60 mg/kg, route intraperitoneal. The note with it: in vivo, 216 h. The method, boiled down:
as §1

Each structure is given as a SMILES string.

Regarding `CN(C)/N=N\c1ccnc2c(Br)cccc12`, the Activity is listed as 6.1% with Mus musculus [1]; -5% in the series with Mus musculus [2]; -1.1% in the series with Mus musculus [5]; 48.1% in series [6]; 16% in the series on Mus musculus [9]; -3.3% in the series with Mus musculus [11]. Besides, the Activity in the series with Mus musculus [12] is on record as -5.9%; in the series on Mus musculus [13], -3.7%; in the series with Mus musculus [15], 4.8%; in the series with Mus musculus [19] it was -3%. For the same compound, the T/C (as a rule, the result in the treated group divided by that in the control group, in per cent) in the series on L1210 [3] is 144%; with P388 [4] it was 109%; with L1210 [7] it was 137%; in the series on P388 [8], 125%; in the series with B16 [10], 101%; with P388 [14], 113%. For the same compound, the T/C in the series on P388 [16] is recorded as 117%; with B16 [17], 97%; in the series on B16 [18] it was 90%. The values for the Survival in the series with B16 [10], with B16 [17] and in the series with B16 [18] were 21.3 days, 20.3 days and 19 days, respectively.
Turning to `CN(C)/N=N\c1ccnc2cc(I)ccc12`, the T/C in the series with P388 [20] is 127%; with L1210 [21] it was 131%; with L1210 [22] it was 107%; with P388 [4], 117%; with P388 [8], 130%. Further, the Activity with Mus musculus [23] is 4.9%; with Mus musculus [9] it was 10.8%; with Mus musculus [11], 5.7%; in the series on Mus musculus [24] it was -5.2%; in the series with Mus musculus [25], 2.9%.

Values taken from ChEMBL document CHEMBL3244044, “Synthesis and antitumor activity of halogen-substituted 4-(3,3-dimethyl-1-triazeno)quinolines” (J Med Chem, 1978).
